Experimental data taken from ChEMBL document CHEMBL1139254, “Synthesis and in vitro activities of a new antiviral duplex drug linking Zidovudine (AZT) and Foscarnet (PFA) via an octadecylglycerol residue” (Bioorg Med Chem, 2009).

Legend:
[1] = tested on: Human betaherpesvirus 5; assay: Antiviral activity against ganciclovir-resistant HCMV U405 isolate replication in HFF cells by plaque reduction assay; type: functional, organism-based; details: Human betaherpesvirus 5, HFF
Summary of the method: (§1)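 Plaque reduction run as a modified, simplified micro-culture, cell-associated immediate-early assay on human foreskin fibroblast monolayers (passage 15–30) in MEM with 10% FCS. Drug was diluted in MEM–10% FCS from a 100 mM PBS stock. IC50 came from Probit analysis. Strain HCMV-3res carries the UL97 C603W mutation. U405 is a clinical isolate from a pediatric stem cell transplant recipient.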

[2] = tested on: Human betaherpesvirus 5; assay: Antiviral activity against ganciclovir-resistant HCMV3 isolate replication in HFF cells by plaque reduction assay; type: functional, organism-based; details: Human betaherpesvirus 5, HFF; summary of the method: as §1
[3] = tested on: Human alphaherpesvirus 1; assay: Antiviral activity against acyclovir-resistant HSV1 L182 isolate replication in african green monkey Vero cells by plaque reduction assay; type: functional, organism-based; details: Human alphaherpesvirus 1, Vero
Summary of the method: (§2)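 HSV-1 was grown and assayed by plaque reduction in Vero cell monolayers in MEM with 10% FCS. Drug was diluted in MEM–10% FCS from a 100 mM PBS stock, and IC50 was read from the plaque counts. KOS-M was derived from KOS by 3 weeks of passage in 13 μM ACV.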

[4] = tested on: Human alphaherpesvirus 1; assay: Antiviral activity against acyclovir-sensitive HSV1 KOS isolate replication in african green monkey Vero cells by plaque reduction assay; type: functional, organism-based; details: Human alphaherpesvirus 1, Vero; summary of the method: as §2
[5] = tested on: Human alphaherpesvirus 1; assay: Antiviral activity against acyclovir-resistant HSV1 KOS-M isolate replication in african green monkey Vero cells by plaque reduction assay; type: functional, organism-based; details: Human alphaherpesvirus 1, Vero; summary of the method: as §2
[6] = tested on: Human betaherpesvirus 5; assay: Antiviral activity against ganciclovir-sensitive HCMV1 isolate replication in HFF cells by plaque reduction assay; type: functional, organism-based; details: Human betaherpesvirus 5, HFF; summary of the method: as §1
[7] = tested on: Human alphaherpesvirus 1; assay: Antiviral activity against acyclovir-sensitive HSV1 L177 isolate replication in african green monkey Vero cells by plaque reduction assay; type: functional, organism-based; details: Human alphaherpesvirus 1, Vero; summary of the method: as §2
[8] = Therapeutic index, IC50 for human CEM-SS cells to EC50 for HIV1; type: cell-based; details: read-out: Ratio IC50/EC50
Summary of the method: (§3)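 Run at the National Cancer Institute (USA). The assay rests on HIV killing T4 lymphocytes. EC50 is the concentration protecting against virus cytopathic effect, and IC50 is 50% inhibition of cell growth. The therapeutic index is TI50 = IC50/EC50.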

[9] = tested on: Human alphaherpesvirus 1; assay: Antiviral activity against acyclovir-sensitive HSV1 K161 isolate replication in african green monkey Vero cells by plaque reduction assay; type: functional, organism-based; details: Human alphaherpesvirus 1, Vero; summary of the method: as §2
[10] = tested on: Human immunodeficiency virus 1; assay: Antiviral activity against HIV1 infected in human CEM-SS cells assessed as inhibition of virus-induced cytopathic effect by plaque reduction assay; type: functional, organism-based; details: Human immunodeficiency virus 1, CEM-SS; summary of the method: as §3
[11] = tested on: CEM-SS; assay: Growth inhibition of human CEM-SS cells; type: cell-based; summary of the method: as §3
[12] = tested on: Human alphaherpesvirus 1; assay: Antiviral activity against acyclovir-resistant HSV1 K143 isolate replication in african green monkey Vero cells by plaque reduction assay; type: functional, organism-based; details: Human alphaherpesvirus 1, Vero; summary of the method: as §2

SMILES | IC50 [1] [µM] | IC50 [2] [µM] | IC50 [3] [µM] | IC50 [4] [µM] | IC50 [5] [µM] | IC50 [6] [µM] | IC50 [7] [µM] | selectivity ratio [8] | IC50 [9] [µM] | EC50 [10] [µM] | IC50 [11] [µM] | IC50 [12] [µM]
CCCCCCCCCCCCCCCCCCOC[C@H](COP(=O)(O)C(=O)O)OP(=O)(O)OC[C@H]1O[C@@H](n2cc(C)c(=O)[nH]c2=O)C[C@@H]1N=[N+]=[N-] | 4.29 | 1.18 | 1.87 | 4.02 | 3.39 | 2.78 | 1.92 | 454 | 2.27 | 0.17 | 92.7 | 4.59
Nc1nc2c(ncn2COCCO)c(=O)[nH]1 [ACYCLOVIR] |  |  | 9.51 | 3.04 | 31.2 |  | 0.32 |  | 0.58 |  |  | 75.1
O=C(O)P(=O)(O)O [FOSCARNET] | 400 | 67.5 | 46 | 125 | 112 |  | 64 |  |  |  |  | 
Nc1nc2c(ncn2COC(CO)CO)c(=O)[nH]1 [GANCICLOVIR] |  | 16.4 |  |  |  | 3.22 |  |  |  |  |  | 
